# pIC50: −log10 of the molar value.
# Legend:
# [1] = target: Protein kinase C gamma type (Homo sapiens) (UniProt P05129); assay: Inhibition of Protein kinase C gamma at 100 nM; set-up: scale not given: the % may be the effect or the level left
# Method in brief: (§1)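 Panel profiling of isolated kinases with inhibitor at 100 nM and 500 nM. […] Remaining kinase activity is expressed as % of control and is the mean of duplicate assays.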
# [2] = target: RAF proto-oncogene serine/threonine-protein kinase (Homo sapiens) (UniProt P04049); assay: Inhibition of RAF proto-oncogene serine/threonine-protein kinase at 500 nM; set-up: scale not given: the % may be the effect or the level left
# RAF proto-oncogene serine/threonine-protein kinase (Homo sapiens), sequence (P04049 whole entry): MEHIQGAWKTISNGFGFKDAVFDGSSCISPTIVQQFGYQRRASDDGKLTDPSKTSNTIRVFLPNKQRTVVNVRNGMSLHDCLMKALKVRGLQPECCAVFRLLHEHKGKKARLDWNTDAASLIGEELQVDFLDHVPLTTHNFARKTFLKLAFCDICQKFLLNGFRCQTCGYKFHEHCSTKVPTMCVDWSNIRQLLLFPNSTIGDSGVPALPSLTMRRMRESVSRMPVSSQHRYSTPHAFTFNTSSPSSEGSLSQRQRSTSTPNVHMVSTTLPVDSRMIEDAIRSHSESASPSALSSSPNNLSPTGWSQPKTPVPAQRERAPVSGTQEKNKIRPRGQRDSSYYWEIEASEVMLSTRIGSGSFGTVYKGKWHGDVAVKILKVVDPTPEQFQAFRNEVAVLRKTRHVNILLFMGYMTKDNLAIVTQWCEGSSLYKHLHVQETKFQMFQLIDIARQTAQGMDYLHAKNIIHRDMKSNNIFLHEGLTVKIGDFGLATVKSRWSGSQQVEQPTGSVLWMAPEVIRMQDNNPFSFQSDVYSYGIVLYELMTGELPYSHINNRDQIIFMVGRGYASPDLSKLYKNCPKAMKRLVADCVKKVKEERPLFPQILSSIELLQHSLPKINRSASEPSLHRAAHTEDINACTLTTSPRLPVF
# Method in brief: (§2)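 Panel of 39 kinases, each tested at 100 and 500 nM inhibitor. […] Activity is expressed as % of control and is the mean of duplicate assays.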
# [3] = target: Dual specificity mitogen-activated protein kinase kinase 4 (Homo sapiens) (UniProt P45985); assay: Inhibition of mitogen-activated protein kinase kinase 4 at 500 nM; set-up: scale not given: the % may be the effect or the level left; method in brief: as §2
# [4] = target: Dual specificity mitogen-activated protein kinase kinase 7 (Homo sapiens) (UniProt O14733); assay: Inhibition of MKK7-beta kinase at 100 nM; set-up: scale not given: the % may be the effect or the level left; method in brief: as §1
# [5] = target: Calcium/calmodulin-dependent protein kinase type IV (Homo sapiens) (UniProt Q16566); assay: Inhibition of Calcium/calmodulin-dependent protein kinase type IV at 500 nM; set-up: scale not given: the % may be the effect or the level left; method in brief: as §1
# Calcium/calmodulin-dependent protein kinase type IV (Homo sapiens), sequence (Q16566 whole entry): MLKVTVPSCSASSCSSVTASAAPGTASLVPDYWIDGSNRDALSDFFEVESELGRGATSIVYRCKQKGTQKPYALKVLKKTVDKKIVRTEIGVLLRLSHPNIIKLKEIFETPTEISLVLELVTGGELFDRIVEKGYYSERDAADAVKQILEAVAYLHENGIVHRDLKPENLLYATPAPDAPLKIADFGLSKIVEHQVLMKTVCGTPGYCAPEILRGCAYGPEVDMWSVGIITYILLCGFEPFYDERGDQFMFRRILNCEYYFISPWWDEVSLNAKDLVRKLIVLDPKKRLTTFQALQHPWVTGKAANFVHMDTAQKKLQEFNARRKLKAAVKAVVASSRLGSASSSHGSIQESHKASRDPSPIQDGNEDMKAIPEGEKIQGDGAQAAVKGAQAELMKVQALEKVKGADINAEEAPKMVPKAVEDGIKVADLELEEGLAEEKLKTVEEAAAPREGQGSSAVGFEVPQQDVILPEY
# [6] = target: cAMP-dependent protein kinase (PKA) (Homo sapiens, UniProt P22694+P17612+P22612); assay: Inhibitory activity against Protein kinase A (Histone); assay type: protein assay
# [7] = Percent control against SKG at compound concentration of 500 nM; method in brief: as §2
# [8] = target: 3-phosphoinositide-dependent protein kinase 1 (Homo sapiens) (UniProt O15530); assay: Inhibition of PDK1 kinase at 500 nM; set-up: scale not given: the % may be the effect or the level left; method in brief: as §1
# [9] = target: Tyrosine-protein kinase Lyn (Homo sapiens) (UniProt P07948); assay: Inhibition of Protein tyrosine kinase Lyn at 500 nM; set-up: scale not given: the % may be the effect or the level left; method in brief: as §2
# [10] = target: Protein kinase C beta type (Homo sapiens) (UniProt P05771); assay: Inhibition of Protein kinase C beta 2 at 500 nM; set-up: scale not given: the % may be the effect or the level left; method in brief: as §1
# [11] = target: Ribosomal protein S6 kinase alpha-5 (Homo sapiens) (UniProt O75582); assay: Inhibition of MSK-1 kinase at 100 nM; set-up: scale not given: the % may be the effect or the level left; method in brief: as §1
# [12] = target: Protein kinase C alpha type (Homo sapiens) (UniProt P17252); assay: Inhibition of Protein kinase C alpha at 100 nM; set-up: scale not given: the % may be the effect or the level left; method in brief: as §1
# [13] = target: T1, CDK3/cyclin E (Homo sapiens) (UniProt P24864+O96020+Q00526); assay: Inhibition of Cyclin E-cyclin-dependent kinase 3 at 500 nM; assay type: protein-complex assay; set-up: scale not given: the % may be the effect or the level left; method in brief: as §1
# T1 sequence (O96020 whole entry, looked up): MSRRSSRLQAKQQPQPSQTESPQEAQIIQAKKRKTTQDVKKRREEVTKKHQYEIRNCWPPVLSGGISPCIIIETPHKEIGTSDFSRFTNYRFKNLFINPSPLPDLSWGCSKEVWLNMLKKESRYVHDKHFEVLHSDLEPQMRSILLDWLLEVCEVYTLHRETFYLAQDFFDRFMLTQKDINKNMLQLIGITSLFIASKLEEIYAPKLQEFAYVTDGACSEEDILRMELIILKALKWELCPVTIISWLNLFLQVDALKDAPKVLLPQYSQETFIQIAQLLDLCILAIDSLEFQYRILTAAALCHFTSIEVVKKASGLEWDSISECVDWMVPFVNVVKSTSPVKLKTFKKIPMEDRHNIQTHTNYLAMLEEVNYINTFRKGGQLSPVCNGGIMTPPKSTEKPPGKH
# T1 sequence (P24864 whole entry, looked up): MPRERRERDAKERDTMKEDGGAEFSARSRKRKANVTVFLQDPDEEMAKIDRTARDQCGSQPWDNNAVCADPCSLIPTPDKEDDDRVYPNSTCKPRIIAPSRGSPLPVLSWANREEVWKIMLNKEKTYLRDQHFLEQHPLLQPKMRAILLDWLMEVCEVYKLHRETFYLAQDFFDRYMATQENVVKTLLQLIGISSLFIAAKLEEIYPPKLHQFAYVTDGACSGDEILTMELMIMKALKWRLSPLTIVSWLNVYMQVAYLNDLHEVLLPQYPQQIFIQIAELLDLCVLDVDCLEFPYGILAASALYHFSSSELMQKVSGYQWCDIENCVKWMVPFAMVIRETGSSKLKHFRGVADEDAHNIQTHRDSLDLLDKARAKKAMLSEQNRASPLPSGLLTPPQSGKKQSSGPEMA
# T1 sequence (Q00526 whole entry, looked up): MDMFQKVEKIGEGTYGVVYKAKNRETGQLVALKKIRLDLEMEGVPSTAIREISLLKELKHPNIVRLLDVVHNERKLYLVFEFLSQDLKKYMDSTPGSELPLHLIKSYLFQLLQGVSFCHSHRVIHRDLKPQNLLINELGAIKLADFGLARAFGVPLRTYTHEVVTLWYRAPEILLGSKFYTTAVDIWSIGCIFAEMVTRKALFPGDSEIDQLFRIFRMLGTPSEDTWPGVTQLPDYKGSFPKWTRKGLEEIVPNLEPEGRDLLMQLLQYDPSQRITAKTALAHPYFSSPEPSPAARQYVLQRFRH
# [14] = target: Calcium/calmodulin-dependent protein kinase type IV (Homo sapiens) (UniProt Q16566); assay: Inhibition of Calcium/calmodulin-dependent protein kinase type IV at 100 nM; set-up: scale not given: the % may be the effect or the level left; method in brief: as §1
# [15] = target: Glycogen synthase kinase-3 beta (Homo sapiens, UniProt P49841); assay: Inhibition of Glycogen synthase kinase-3 beta
# [16] = target: Tyrosine-protein kinase Lck (Homo sapiens) (UniProt P06239); assay: Inhibition of p56 Lck tyrosine kinase at 500 nM; set-up: scale not given: the % may be the effect or the level left; method in brief: as §2
# [17] = target: Protein kinase C theta type (Homo sapiens) (UniProt Q04759); assay: Inhibition of Protein kinase C theta at 500 nM; set-up: scale not given: the % may be the effect or the level left; method in brief: as §2
# Protein kinase C theta type (Homo sapiens), sequence (Q04759 whole entry, looked up): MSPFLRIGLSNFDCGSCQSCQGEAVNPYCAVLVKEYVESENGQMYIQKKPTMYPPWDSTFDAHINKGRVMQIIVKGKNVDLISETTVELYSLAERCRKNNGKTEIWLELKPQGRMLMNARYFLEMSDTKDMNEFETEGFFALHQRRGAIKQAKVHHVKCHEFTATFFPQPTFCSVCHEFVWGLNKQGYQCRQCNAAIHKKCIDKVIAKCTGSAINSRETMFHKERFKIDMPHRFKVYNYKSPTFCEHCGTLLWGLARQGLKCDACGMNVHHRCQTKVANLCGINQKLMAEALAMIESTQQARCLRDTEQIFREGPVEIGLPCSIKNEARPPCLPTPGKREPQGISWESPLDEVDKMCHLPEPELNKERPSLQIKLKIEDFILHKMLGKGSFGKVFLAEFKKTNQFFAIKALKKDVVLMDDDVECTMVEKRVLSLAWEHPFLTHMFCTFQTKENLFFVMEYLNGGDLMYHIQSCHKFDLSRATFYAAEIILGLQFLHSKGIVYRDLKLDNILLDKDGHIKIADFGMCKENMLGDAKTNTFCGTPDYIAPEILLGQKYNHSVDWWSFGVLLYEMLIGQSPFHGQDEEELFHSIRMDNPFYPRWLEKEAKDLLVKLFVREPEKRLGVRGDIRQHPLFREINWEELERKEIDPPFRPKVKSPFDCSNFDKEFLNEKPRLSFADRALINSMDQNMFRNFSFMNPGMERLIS
# [18] = target: MAP kinase-activated protein kinase 2 (Homo sapiens) (UniProt P49137); assay: Inhibition of mitogen-activated protein kinase-activated protein kinase 2 at 100 nM; set-up: scale not given: the % may be the effect or the level left; method in brief: as §2
# MAP kinase-activated protein kinase 2 (Homo sapiens), sequence (P49137 whole entry, looked up): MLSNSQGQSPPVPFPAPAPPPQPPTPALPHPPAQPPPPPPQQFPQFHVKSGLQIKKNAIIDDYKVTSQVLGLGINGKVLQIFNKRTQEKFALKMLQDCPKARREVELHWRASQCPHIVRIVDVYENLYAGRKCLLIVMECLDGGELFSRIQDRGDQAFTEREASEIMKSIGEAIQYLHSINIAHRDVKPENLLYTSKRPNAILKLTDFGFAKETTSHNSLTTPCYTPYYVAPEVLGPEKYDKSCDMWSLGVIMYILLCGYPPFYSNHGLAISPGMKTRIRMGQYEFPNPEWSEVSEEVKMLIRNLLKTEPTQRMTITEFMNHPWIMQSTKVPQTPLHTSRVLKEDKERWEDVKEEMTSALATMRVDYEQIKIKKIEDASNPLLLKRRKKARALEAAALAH
# [19] = target: Inhibitor of nuclear factor kappa-B kinase subunit beta (Homo sapiens) (UniProt O14920); assay: Inhibition of I-kappa-B-kinase beta at 100 nM; set-up: scale not given: the % may be the effect or the level left; method in brief: as §1
# [20] = target: Cyclin-dependent kinase 4/cyclin D1 (Homo sapiens, UniProt P11802); assay: Inhibitory activity against Cyclin D1-cyclin-dependent kinase 4 in enzymatic assay by measuring phosphorylation of Rb21; assay type: protein-complex assay
# [21] = target: Mitogen-activated protein kinase 1 (Homo sapiens) (UniProt P28482); assay: Inhibition of Mitogen-activated protein kinase 2 at 500 nM; set-up: scale not given: the % may be the effect or the level left; method in brief: as §1
# [22] = target: Serine/threonine-protein kinase Chk2 (Homo sapiens) (UniProt O96017); assay: Inhibition of Serine/threonine-protein kinase Chk2 at 500 nM; set-up: scale not given: the % may be the effect or the level left; method in brief: as §2
# [23] = target: Serine/threonine-protein kinase Chk1 (Homo sapiens) (UniProt O14757); assay: Inhibition of Serine/threonine-protein kinase Chk1 at 100 nM; set-up: scale not given: the % may be the effect or the level left; method in brief: as §2
# [24] = target: MAP kinase-activated protein kinase 5 (Homo sapiens) (UniProt Q8IW41); assay: Inhibition of Protein kinase PRAK at 500 nM; set-up: scale not given: the % may be the effect or the level left; method in brief: as §2
# [25] = target: Tyrosine-protein kinase Blk (Homo sapiens) (UniProt P51451); assay: Inhibition of B lymphoid tyrosine kinase at 100 nM; set-up: scale not given: the % may be the effect or the level left; method in brief: as §1
# Tyrosine-protein kinase Blk (Homo sapiens), sequence (P51451 2-505 limits assumed): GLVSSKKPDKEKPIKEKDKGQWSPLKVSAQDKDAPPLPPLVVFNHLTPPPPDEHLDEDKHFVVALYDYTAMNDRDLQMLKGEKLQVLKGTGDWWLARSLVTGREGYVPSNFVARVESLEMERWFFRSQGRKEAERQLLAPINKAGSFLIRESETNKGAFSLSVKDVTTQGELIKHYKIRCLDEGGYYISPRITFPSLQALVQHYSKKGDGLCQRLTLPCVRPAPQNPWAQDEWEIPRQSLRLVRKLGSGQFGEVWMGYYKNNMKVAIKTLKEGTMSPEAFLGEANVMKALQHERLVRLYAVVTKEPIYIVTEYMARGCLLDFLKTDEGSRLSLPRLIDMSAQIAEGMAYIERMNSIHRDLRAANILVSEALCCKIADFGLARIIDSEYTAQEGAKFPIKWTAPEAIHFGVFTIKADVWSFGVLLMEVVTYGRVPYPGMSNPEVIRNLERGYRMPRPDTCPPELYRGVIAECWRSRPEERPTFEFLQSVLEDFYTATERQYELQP
# [26] = target: Dual specificity mitogen-activated protein kinase kinase 7 (Homo sapiens) (UniProt O14733); assay: Inhibition of MKK7-beta kinase at 500 nM; set-up: scale not given: the % may be the effect or the level left; method in brief: as §1
# [27] = target: Serine/threonine-protein kinase Sgk1 (Homo sapiens) (UniProt O00141); assay: Inhibition of Serum/glucocorticoid regulated kinase at 500 nM; set-up: scale not given: the % may be the effect or the level left; method in brief: as §2
# [28] = target: T2, Casein kinase I (Homo sapiens) (UniProt Q9HCP0+P78368+P48730+P49674+P48729); assay: Inhibition of CK1 kinase at 500 nM; assay type: protein assay; set-up: scale not given: the % may be the effect or the level left; method in brief: as §1
# [29] = target: Dual specificity mitogen-activated protein kinase kinase 1 (Homo sapiens) (UniProt Q02750); assay: Inhibition of Mitogen activated protein kinase kinase kinase 1 at 100 nM; set-up: scale not given: the % may be the effect or the level left
# [30] = target: RAF proto-oncogene serine/threonine-protein kinase (Homo sapiens) (UniProt P04049); assay: Inhibition of RAF proto-oncogene serine/threonine-protein kinase at 100 nM; set-up: scale not given: the % may be the effect or the level left; method in brief: as §2
# [31] = target: Mitogen-activated protein kinase 1 (Homo sapiens) (UniProt P28482); assay: Inhibition of Mitogen-activated protein kinase 2 at 100 nM; set-up: scale not given: the % may be the effect or the level left; method in brief: as §1
# [32] = target: Mitogen-activated protein kinase kinase kinase 20 (Homo sapiens, UniProt Q9NYL2); assay: Inhibition of MLK-7 kinase
# [33] = target: T1, CDK3/cyclin E (Homo sapiens); assay: Inhibition of Cyclin E-cyclin-dependent kinase 3 at 100 nM; assay type: protein-complex assay; set-up: scale not given: the % may be the effect or the level left; method in brief: as §1
# [34] = target: Mitogen-activated protein kinase 10 (Homo sapiens) (UniProt P53779); assay: Inhibition of c-Jun N-terminal kinase 3 at 500 nM; set-up: scale not given: the % may be the effect or the level left; method in brief: as §2
# [35] = target: Serine/threonine-protein kinase N2 (Homo sapiens) (UniProt Q16513); assay: Inhibition of PRK2 at 100 nM; set-up: scale not given: the % may be the effect or the level left; method in brief: as §1
# Serine/threonine-protein kinase N2 (Homo sapiens), sequence (Q16513 whole entry, looked up): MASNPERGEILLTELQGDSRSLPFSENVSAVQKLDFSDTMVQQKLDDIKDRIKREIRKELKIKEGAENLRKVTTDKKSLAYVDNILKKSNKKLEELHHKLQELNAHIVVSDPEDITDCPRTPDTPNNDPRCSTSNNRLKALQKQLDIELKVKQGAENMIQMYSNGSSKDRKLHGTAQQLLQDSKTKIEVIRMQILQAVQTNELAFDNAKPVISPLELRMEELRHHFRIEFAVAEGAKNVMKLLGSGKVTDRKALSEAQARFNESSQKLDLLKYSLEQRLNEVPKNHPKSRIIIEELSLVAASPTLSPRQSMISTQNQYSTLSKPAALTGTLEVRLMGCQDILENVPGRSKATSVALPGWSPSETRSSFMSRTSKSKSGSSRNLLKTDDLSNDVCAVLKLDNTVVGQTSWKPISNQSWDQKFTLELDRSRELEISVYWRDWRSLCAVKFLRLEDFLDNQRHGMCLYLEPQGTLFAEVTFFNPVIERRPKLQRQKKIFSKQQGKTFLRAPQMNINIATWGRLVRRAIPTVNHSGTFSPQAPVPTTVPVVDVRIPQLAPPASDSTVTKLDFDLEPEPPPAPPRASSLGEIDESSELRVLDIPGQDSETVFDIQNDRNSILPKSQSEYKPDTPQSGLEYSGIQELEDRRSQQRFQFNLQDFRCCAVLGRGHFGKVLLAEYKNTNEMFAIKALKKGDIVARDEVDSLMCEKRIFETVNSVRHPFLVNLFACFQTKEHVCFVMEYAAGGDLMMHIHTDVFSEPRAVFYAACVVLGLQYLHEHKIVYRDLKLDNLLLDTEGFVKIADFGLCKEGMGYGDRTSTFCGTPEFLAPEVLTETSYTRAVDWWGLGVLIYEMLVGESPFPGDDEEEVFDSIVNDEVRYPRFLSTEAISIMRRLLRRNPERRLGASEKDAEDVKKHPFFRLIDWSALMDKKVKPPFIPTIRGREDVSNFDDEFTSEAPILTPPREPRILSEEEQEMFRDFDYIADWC
# [36] = target: Tyrosine-protein kinase Blk (Homo sapiens) (UniProt P51451); assay: Inhibition of B lymphoid tyrosine kinase at 500 nM; set-up: scale not given: the % may be the effect or the level left; method in brief: as §1
# [37] = target: Serine/threonine-protein kinase N2 (Homo sapiens) (UniProt Q16513); assay: Inhibition of PRK2 at 500 nM; set-up: scale not given: the % may be the effect or the level left; method in brief: as §1
# [38] = target: Cyclin-dependent kinase 2/cyclin A (Homo sapiens) (UniProt P24941+P20248+P78396); assay: Inhibition of Cyclin A-cyclin-dependent kinase 2 at 100 nM; assay type: protein-complex assay; set-up: scale not given: the % may be the effect or the level left; method in brief: as §1
# [39] = target: Protein kinase C theta type (Homo sapiens) (UniProt Q04759); assay: Inhibition of Protein kinase C theta at 100 nM; set-up: scale not given: the % may be the effect or the level left; method in brief: as §2
# [40] = target: MAP kinase-activated protein kinase 5 (Homo sapiens) (UniProt Q8IW41); assay: Inhibition of Protein kinase PRAK at 100 nM; set-up: scale not given: the % may be the effect or the level left; method in brief: as §2
# [41] = target: MAP kinase-activated protein kinase 2 (Homo sapiens) (UniProt P49137); assay: Inhibition of mitogen-activated protein kinase-activated protein kinase 2 at 500 nM; set-up: scale not given: the % may be the effect or the level left; method in brief: as §2
# [42] = target: Casein kinase II (Homo sapiens) (UniProt P67870+P68400+P19784); assay: Inhibition of CK2 kinase at 100 nM; assay type: protein-complex assay; set-up: scale not given: the % may be the effect or the level left; method in brief: as §1
# [43] = target: Serine/threonine-protein kinase Sgk1 (Homo sapiens) (UniProt O00141); assay: Inhibition of Serum/glucocorticoid regulated kinase at 100 nM; set-up: scale not given: the % may be the effect or the level left; method in brief: as §2
# [44] = target: T2, Casein kinase I (Homo sapiens); assay: Inhibition of CK1 kinase at 100 nM; assay type: protein assay; set-up: scale not given: the % may be the effect or the level left; method in brief: as §1
# [45] = target: Tyrosine-protein kinase ZAP-70 (Homo sapiens) (UniProt P43403); assay: Inhibition of Zeta-chain (TCR) associated protein kinase 70 kDa (ZAP70) at 100 nM; set-up: scale not given: the % may be the effect or the level left; method in brief: as §2
# [46] = target: Dual specificity mitogen-activated protein kinase kinase 6 (Homo sapiens) (UniProt P52564); assay: Inhibition of mitogen-activated protein kinase kinase 6 at 100 nM; set-up: scale not given: the % may be the effect or the level left; method in brief: as §2
# [47] = target: Protein kinase C gamma type (Homo sapiens) (UniProt P05129); assay: Inhibition of Protein kinase C gamma at 500 nM; set-up: scale not given: the % may be the effect or the level left; method in brief: as §2
smiles,measurement,setting,value
Cn1ccc2ccc3c4[nH]c5c(CCCN[C@H]6CC[C@H](O)CC6)cccc5c4c4c(c3c21)C(=O)NC4=O,Control,[1],105%
same,Control,[2],107%
same,Control,[3],84%
same,Control,[4],86%
same,Control,[5],102%
same,IC50,[6],2.93 µM
same,Control,[7],84%
same,Control,[8],65%
same,Control,[9],18%
same,Control,[10],59%
same,Control,[11],92%
same,Control,[12],100%
same,Control,[13],63%
same,Control,[14],108%
same,pIC50,[15],< 4.70
same,Control,[16],60%
same,Control,[17],58%
same,Control,[18],94%
same,Control,[19],120%
same,pIC50,[20],7.72
same,Control,[21],90%
same,Control,[22],53%
same,Control,[23],86%
same,Control,[24],50%
same,Control,[25],74%
same,Control,[26],70%
same,Control,[27],84%
same,Control,[28],89%
same,Control,[29],95%
same,Control,[30],112%
same,Control,[31],103%
same,pIC50,[32],5.00
same,Control,[33],89%
same,Control,[34],97%
same,Control,[35],97%
same,Control,[36],14%
same,Control,[37],88%
same,Control,[38],83%
same,Control,[39],82%
same,Control,[40],86%
same,Control,[41],104%
same,Control,[42],99%
same,Control,[43],94%
same,Control,[44],98%
same,Control,[45],134%
same,Control,[46],100%
same,Control,[47],84%

# From ChEMBL document CHEMBL1136094, “Novel, potent and selective cyclin D1/CDK4 inhibitors: indolo[6,7-a]pyrrolo[3,4-c]carbazoles” (Bioorg Med Chem Lett, 2003)
